According to ChEMBL document CHEMBL3232910, “Synthesis and evaluation of several oleanolic acid glycoconjugates as protein tyrosine phosphatase 1B inhibitors” (Eur J Med Chem, 2014):

Assays:
Homo sapiens = organism: Homo sapiens; assay: Selectivity ratio of IC50 for TCPTP (unknown origin) to IC50 for recombinant PTP1B (unknown origin)
In short: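 Ratio of TCPTP IC50 to PTP1B IC50. Both come from the same pNPP hydrolysis assay: 10 min preincubation at 37 C in 50 mM HEPES, 2.5 mM EDTA, pH 7.0, 30 min reaction, Na2CO3 quench, A405. IC50 from 4-parameter logistic fits.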

[1] = molecular target: T1, Tyrosine-protein phosphatase non-receptor type 2 (Homo sapiens, UniProt P17706); assay: Inhibition of TCPTP (unknown origin) using p-nitrophenyl phosphate as substrate assessed as inhibition of release of p-nitrophenol preincubated for 10 mins measured before substrate addition after 30 mins by spectrophotometry
T1 sequence (P17706 whole entry): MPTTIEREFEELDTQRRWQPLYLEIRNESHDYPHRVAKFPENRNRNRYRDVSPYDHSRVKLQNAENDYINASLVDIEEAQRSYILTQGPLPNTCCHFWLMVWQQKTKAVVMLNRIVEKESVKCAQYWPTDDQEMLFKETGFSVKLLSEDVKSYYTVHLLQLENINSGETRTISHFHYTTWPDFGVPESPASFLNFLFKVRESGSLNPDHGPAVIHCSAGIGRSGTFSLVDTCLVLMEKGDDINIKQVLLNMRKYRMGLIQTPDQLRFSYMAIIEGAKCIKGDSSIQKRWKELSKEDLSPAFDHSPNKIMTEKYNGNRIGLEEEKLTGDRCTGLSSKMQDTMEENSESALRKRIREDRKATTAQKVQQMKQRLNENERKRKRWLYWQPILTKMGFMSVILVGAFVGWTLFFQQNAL
In short: (§1)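 Enzyme diluted in 25 mM HEPES, 50 mM NaCl, 2.5 mM EDTA, 0.1% BSA, pH 7.2. Inhibitor in DMSO was preincubated with enzyme in 50 mM HEPES, 2.5 mM EDTA, pH 7.0 at 37 C for 10 min. pNPP was then added, 30 min at 37 C, stopped with 2 M Na2CO3, A405 read.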

[2] = molecular target: T2, Tyrosine-protein phosphatase non-receptor type 1 (Homo sapiens) (UniProt P18031); assay: Inhibition of recombinant PTP1B (unknown origin) using p-nitrophenyl phosphate as substrate assessed as inhibition of release of p-nitrophenol preincubated for 10 mins measured before substrate addition at 10 ug/ml after 30 mins by spectrophotometry
T2 sequence (whole entry): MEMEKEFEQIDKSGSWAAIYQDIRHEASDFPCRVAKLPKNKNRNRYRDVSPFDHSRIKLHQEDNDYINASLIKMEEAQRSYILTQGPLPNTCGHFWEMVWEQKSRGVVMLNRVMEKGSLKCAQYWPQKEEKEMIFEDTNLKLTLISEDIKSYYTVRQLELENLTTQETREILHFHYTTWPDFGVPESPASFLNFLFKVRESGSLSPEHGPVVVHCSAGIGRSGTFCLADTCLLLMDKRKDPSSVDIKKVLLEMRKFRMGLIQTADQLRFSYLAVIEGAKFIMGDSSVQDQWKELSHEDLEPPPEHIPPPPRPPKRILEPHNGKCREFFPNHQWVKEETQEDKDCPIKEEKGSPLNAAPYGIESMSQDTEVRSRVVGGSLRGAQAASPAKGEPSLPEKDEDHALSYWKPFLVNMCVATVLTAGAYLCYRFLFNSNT

[3] = molecular target: T3, Tyrosine-protein phosphatase non-receptor type 1 (Homo sapiens, UniProt P18031); assay: Inhibition of recombinant PTP1B (unknown origin) using p-nitrophenyl phosphate as substrate assessed as inhibition of release of p-nitrophenol preincubated for 10 mins measured before substrate addition after 30 mins by spectrophotometry; in short: as §1
T3 sequence (P18031 whole entry): T2 sequence (whole entry)

Ratio IC50 (Homo sapiens) | IC50 [1] | inhibition [2] | IC50 [3] | SMILES
1 | 2.98 µM | > 54.7% | 3.12 µM | CC1(C)CC[C@]2(C(=O)O[C@@H]3O[C@H](CNC(=O)c4ccccc4C(=O)O)[C@@H](O)[C@H](O)[C@H]3O)CC[C@]3(C)C(=CC[C@@H]4[C@@]5(C)CC[C@H](O[C@@H]6O[C@H](CO[C@@H]7O[C@H](CO)[C@@H](O)[C@H](O)[C@H]7O)[C@@H](O)[C@H](O)[C@H]6O)C(C)(C)[C@@H]5CC[C@]43C)[C@@H]2C1
– | – | > 54.7% | 15.9 µM | CC1(C)CC[C@]2(C(=O)O[C@@H]3O[C@H](CNC(=O)c4ccccc4C(=O)O)[C@@H](O)[C@H](O)[C@H]3O)CC[C@]3(C)C(=CC[C@@H]4[C@@]5(C)CC[C@H](O[C@H]6O[C@H](CO)[C@@H](O)[C@H](O)[C@@H]6O)C(C)(C)[C@@H]5CC[C@]43C)[C@@H]2C1
2.8 | 2.16 µM | > 54.7% | 0.78 µM | CC1(C)CC[C@]2(C(=O)O[C@@H]3O[C@H](CNC(=O)c4ccccc4C(=O)O)[C@@H](O)[C@H](O)[C@H]3O)CC[C@]3(C)C(=CC[C@@H]4[C@@]5(C)CC[C@H](O[C@@H]6O[C@H](CO)[C@@H](O[C@@H]7O[C@H](CO)[C@@H](O)[C@H](O)[C@H]7O)[C@H](O)[C@H]6O)C(C)(C)[C@@H]5CC[C@]43C)[C@@H]2C1
2.2 | 12.4 µM | > 54.7% | 5.67 µM | CC1(C)CC[C@]2(C(=O)O[C@@H]3O[C@H](CNC(=O)c4ccccc4C(=O)O)[C@@H](O)[C@H](O)[C@H]3O)CC[C@]3(C)C(=CC[C@@H]4[C@@]5(C)CC[C@H](O[C@@H]6OC[C@H](O)[C@H](O)[C@H]6O)C(C)(C)[C@@H]5CC[C@]43C)[C@@H]2C1
1.2 | 24.4 µM | 54.7% | 20.4 µM | CC1(C)CC[C@]2(C(=O)O[C@@H]3O[C@H](CNC(=O)c4ccccc4C(=O)O)[C@@H](O)[C@H](O)[C@H]3O)CC[C@]3(C)C(=CC[C@@H]4[C@@]5(C)CC[C@H](O)C(C)(C)[C@@H]5CC[C@]43C)[C@@H]2C1
– | – | > 54.7% | 26.5 µM | C[C@@H]1O[C@@H](O[C@H]2CC[C@]3(C)[C@H]4CC=C5[C@@H]6CC(C)(C)CC[C@]6(C(=O)O[C@@H]6O[C@H](CNC(=O)c7ccccc7C(=O)O)[C@@H](O)[C@H](O)[C@H]6O)CC[C@@]5(C)[C@]4(C)CC[C@H]3C2(C)C)[C@H](O)[C@H](O)[C@H]1O
0.8 | 8.73 µM | > 54.7% | 10.4 µM | C[C@@H]1O[C@@H](O[C@H]2CC[C@]3(C)[C@H]4CC=C5[C@@H]6CC(C)(C)CC[C@]6(C(=O)O[C@@H]6O[C@H](CNC(=O)c7ccccc7C(=O)O)[C@@H](O)[C@H](O)[C@H]6O)CC[C@@]5(C)[C@]4(C)CC[C@H]3C2(C)C)[C@@H](O)[C@H](O)[C@@H]1O
4 | 4.11 µM | > 54.7% | 1.03 µM | CC1(C)CC[C@]2(C(=O)O[C@@H]3O[C@H](CNC(=O)c4ccccc4C(=O)O)[C@@H](O)[C@H](O)[C@H]3O)CC[C@]3(C)C(=CC[C@@H]4[C@@]5(C)CC[C@H](O[C@@H]6O[C@H](CO)[C@@H](O[C@@H]7O[C@H](CO)[C@H](O)[C@H](O)[C@H]7O)[C@H](O)[C@H]6O)C(C)(C)[C@@H]5CC[C@]43C)[C@@H]2C1
0.9 | 15.5 µM | > 54.7% | 16.6 µM | CC1(C)CC[C@]2(C(=O)O[C@@H]3O[C@H](CNC(=O)c4ccccc4C(=O)O)[C@@H](O)[C@H](O)[C@H]3O)CC[C@]3(C)C(=CC[C@@H]4[C@@]5(C)CC[C@H](O[C@@H]6OC[C@@H](O)[C@H](O)[C@H]6O)C(C)(C)[C@@H]5CC[C@]43C)[C@@H]2C1
2.2 | 14.6 µM | > 54.7% | 6.53 µM | CC1(C)CC[C@]2(C(=O)O[C@@H]3O[C@H](CNC(=O)c4ccccc4C(=O)O)[C@@H](O)[C@H](O)[C@H]3O)CC[C@]3(C)C(=CC[C@@H]4[C@@]5(C)CC[C@H](O[C@@H]6O[C@H](CO)[C@H](O)[C@H](O)[C@H]6O)C(C)(C)[C@@H]5CC[C@]43C)[C@@H]2C1
1.8 | 30.5 µM | > 54.7% | 17.2 µM | CC1(C)CC[C@]2(C(=O)O[C@@H]3O[C@H](CNC(=O)c4ccccc4C(=O)O)[C@@H](O)[C@H](O)[C@H]3O)CC[C@]3(C)C(=CC[C@@H]4[C@@]5(C)CC[C@H](O[C@@H]6O[C@H](CO)[C@@H](O)[C@H](O)[C@H]6O)C(C)(C)[C@@H]5CC[C@]43C)[C@@H]2C1
